# Assay outcomes deposited in PubChem by several laboratories.
# NR2E3 ag-1 – NR2E3 agonists in two-hybrid cells, primary screen, cell-based, luminescence, CHO-S, Gal4-NCOR/VP16-NR2E3; 360,000 tested, 0.35% active; Photoreceptor-specific nuclear receptor (Homo sapiens), Q9Y5X4; inhibition of corepressor binding, % at 3.98 µM; AID 602229, 2012; luciferase;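 active means inhibition above the mean of all tested compounds plus 3 SD, cut at about 70% in these data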;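 further: 0% = DMSO with NR2E3 transfected cells and 100% = cells lacking NR2E3 construct; higher means lower luciferase signal from less NR2E3 corepressor binding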
# MC4R antag cAMP – MC4R antagonists of cAMP signaling, primary screen, cell-based, TR-FRET, antagonist arm of biased-ligand search; inhibition, % at 6.5 µM; Melanocortin receptor 4 (Homo sapiens), P32245; 360,000 tested, 0.48% active; MC4R-expressing cells, MTII-stimulated cAMP, LANCE TR-FRET; AID 540295, 2011;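 active means inhibition above its plate's cutoff, the mean of tested wells on that plate plus 3 SD, cut at about 29% in these data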;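 further: 0% = Melanotan II alone and 100% = Melanotan II plus saturating MCL0020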
# Target sequence (P32245 whole entry, looked up): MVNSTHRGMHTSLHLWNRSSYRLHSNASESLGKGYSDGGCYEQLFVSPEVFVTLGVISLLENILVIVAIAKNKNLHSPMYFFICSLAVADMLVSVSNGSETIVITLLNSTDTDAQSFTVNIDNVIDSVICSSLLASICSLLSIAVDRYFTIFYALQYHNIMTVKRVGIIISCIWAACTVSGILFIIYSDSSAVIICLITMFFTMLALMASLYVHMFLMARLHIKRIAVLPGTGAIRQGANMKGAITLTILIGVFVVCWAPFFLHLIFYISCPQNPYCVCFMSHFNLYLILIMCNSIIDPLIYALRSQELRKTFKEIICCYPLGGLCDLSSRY
#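 material = U2OS cells stably expressing human melanocortin 4 receptor (MC4R) | also added = Melanotan II challenge | dosing = single nominal compound dose of 6.5 µM | detection = TR-FRET with Eu-cAMP and labeled anti-cAMP, 671 nm | replication = singlicate | timing = compound 30 min, challenge 1 h, detection 1 h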
# PG9 Ab binder – binders of HIV-1 gp120 antibody PG9, primary screen, biochemical, TR-FRET | HIV-1 gp120 / PG9 antibody interaction | TR-FRET gp120-PG9 antibody binding | inhibition, % at 6.7 µM | 360,000 tested, 0.43% active | AID 624416, 2012; in the data active means inhibition above about 8.5%
# NR1D1 modulator – modulators of Rev-erb alpha DNA binding, primary screen, biochemical, FITC-DNA, fluorescence polarization, uHTS | Nuclear receptor subfamily 1 group D member 1 (Homo sapiens), P20393 | Rev-erbα–FITC-DNA binding, 90 min | activity, % at 10 µM | 370,000 tested, 0.79% active | AID 1259318, 2017;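 active means activity above about 14%, limit read from the data; passing the limit was not always enough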;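 further: 0% = DMSO wells with 35 nM protein and 100% = DMSO wells with 750 nM protein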
# MC4R ag barr – MC4R agonists recruiting beta-arrestin, primary screen, cell-based, luminescence, agonist arm of biased-ligand search; activation, % at 8.9 µM; AID 540308, 2011; Melanocortin receptor 4 (Homo sapiens), P32245; U2OS MC4R beta-arrestin complementation; percent of melanotan II response, DMSO zero; 360,000 tested, 0.98% active;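 active means activation above a per-plate cutoff, the mean activation of sample wells on that plate plus 3 SD, cut at about 8% in these data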
# NR2E3 ag-2 – inhibitors of NR2E3-RetCOR corepressor binding, primary screen, NR2E3 agonist project, biochemical, TR-FRET, GST-NR2E3, biotin-RetCOR | 1536-well | 320,000 tested, 0.12% active | inhibition of corepressor binding, % at 4.78 µM | Photoreceptor-specific nuclear receptor (Homo sapiens), Q9Y5X4;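 active means percent inhibition above the cutoff of mean plus 3 SD of all tested compounds, set per screening campaign, cut at about 20% in these data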;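 further: 0% = DMSO wells and 100% = biotin wells as full block of FRET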
#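 Test system: GST-NR2E3 and biotin-RetCOR proteins | Quantity: 1.35 nM GST-tagged NR2E3 final | Medium: Tris pH 7.5 | Also added: 7 nM biotin-RetCOR | Dosing: Compound at 4.8 µM, single dose | Timing: 5 h at 4 °C | Detection: Time-resolved FRET | Read-out basis: Percent inhibition | Benchmarks: Biotin wells as high control, 0.6% DMSO wells as low control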
# NR2E3 ag conf – NR2E3 agonist confirmation in cells, cell-based, luminescence, CHO-S two-hybrid; shares compounds with NR2E3 ag-1; CHO-S mammalian two-hybrid NR2E3-NCOR, luciferase luminescence; 2,300 tested, 51% active; inhibition, % at 3.98 µM;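 active means average inhibition above a cutoff equal to the mean inhibition of all tested compounds plus one SD, cut at about 70% in these data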;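 further: 0% = DMSO in NR2E3 cells and 100% = DMSO in cells lacking NR2E3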
# VP16 counter – GAL4-VP16 reporter modulators, confirmation, counter-screen for NR2E3 agonist project, cell-based, luminescence, CHO-S, high throughput; 2,300 tested, 29% active; CHO-S GAL4-VP16 luciferase reporter; shares compounds with NR2E3 ag-1; inhibition, % at 3.98 µM; AID 624379, 2012;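 active means mean inhibition above a cutoff equal to the average over all tested compounds plus one standard deviation, cut at about 70% in these data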;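 further: luciferase from a UAS reporter driven by GAL4-VP16 transactivation; 0% = DMSO with VP16-transfected cells and 100% = DMSO with cells lacking VP16; higher means less reporter light so more repression of VP16 activity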
# Numbers without * were called inactive; nt = not tested or not shown. Rows were chosen to be rich in hits. Some 2.7% of all compounds tested hit in one or more screens of this group.
SMILES,NR2E3 ag-1,MC4R antag cAMP,PG9 Ab binder,NR1D1 modulator,MC4R ag barr,NR2E3 ag-2,NR2E3 ag conf,VP16 counter
O=C(CNC(=O)c1ccc(C(F)(F)F)cc1)NC1CC1,-41,-1,-1,-1,-2,nt,nt,nt
COC(=O)c1cn(Cc2ccc(C(F)(F)F)cc2)cc(F)c1=O,15,1,2,6,1,-2,nt,nt
CNS(=O)(=O)c1cc(S(=O)(=O)NC)c2cccc3c2c1NC3=O,-4,4,1,6,1,2,nt,nt
CCOc1ccc(N2CC(C(=O)Nc3ccccc3C(=O)N3CCOCC3)CC2=O)cc1 (centres undefined),-11,9,0,-6,0,0,nt,nt
Cc1ccc(S(=O)(=O)Nc2ccc3cc([N+](=O)[O-])ccc3c2[N+](=O)[O-])cc1,101*,10,-1,0,-3,nt,100*,91*
COc1cc(C2CC(=O)c3c([nH]c(C(=O)OCCOC(C)C)c3C)C2)cc(OC)c1OC (centres undefined),53,8,-2,-2,0,3,53,56
Cc1csc2ncnc(NCCc3ccccn3)c12,71*,-6,-6,13,-2,3,90*,77*
Nc1nc2ccc(Cl)cc2cc1C(=O)NCCc1c[nH]c2ccccc12,93*,nt,nt,nt,nt,nt,94*,83*
O=C(Nc1ccc2c(c1)CCC2)c1cc2ccccc2o1,-161,1,1,1,2,3,nt,nt
Cc1cc(C(=O)COC(=O)c2ccc(O)cc2O)c(C)n1-c1ccccc1,25,4,-1,8,3,1,nt,nt
CC(NC(=O)C1CCCC1)c1ccc2c(c1)OCCO2 (centres undefined),-8,0,-2,-1,-1,-2,nt,nt
COCCCNC(=S)N/N=C/c1ccccc1O,74*,-11,-3,-2,0,3,-37,-11
Cc1ccc(NC(=S)/C(C#N)=C2/Nc3ccccc3S2)cc1,93*,-3,-1,0,0,nt,99*,54
CCn1ncc(/C=C/C(=O)Nc2c(C)nn(Cc3ccc(Cl)cc3Cl)c2C)c1C,50,-2,-1,2,-2,-3,32,40
CC(C)c1cc2c(c(O)c1O)[C@@]13CCCC(C)(C)C1CC2OC3=O (some centres undefined),85*,-7,2,2,-3,2,92*,-5
Cc1nc2ccc(-c3nc4ccccc4o3)cc2[nH]1,-122,0,0,2,0,0,nt,nt
Cc1cccc(C(=O)Nc2nnc(S(=O)(=O)N3CCOCC3)s2)c1,-24,9,3,0,-2,2,nt,nt
O=C(Cn1nnc(-c2ccccc2F)n1)Nc1ccc(Cl)c(Cl)c1,nt,nt,nt,-1,nt,nt,nt,nt
COc1ccccc1CNS(=O)(=O)CCNCc1ccco1,-33,2,-1,-1,-2,nt,nt,nt
O=C(c1cc(COc2c(F)cccc2F)on1)N1CCC(c2ccncc2)CC1,62,6,0,-3,-1,2,83*,73*
Brc1ccc(-c2nnc3c4ccccc4nc(N4CCOCC4)n23)cc1,80*,6,1,-1,1,0,15,-21
CC(C)(C)c1ccc(-c2noc(CCC(=O)NCc3ccco3)n2)cc1,77*,1,-1,-3,-1,4,74*,79*
COc1ccccc1NC(=S)NNC(=O)c1ccc(Cl)cc1Cl,53,0,-1,-5,-1,3,-131,-115
O=[N+]([O-])c1ccc(N2CCN(Cc3ccc4c(c3)OCO4)CC2)nc1,-22,-3,0,6,0,3,nt,nt
Brc1ccc(N/N=C(/N=Nc2nn[nH]n2)c2ccccc2)cc1,72*,25,-2,4,-3,0,94*,35
SMILES,NR2E3 ag-1,MC4R antag cAMP,PG9 Ab binder,NR1D1 modulator,MC4R ag barr,NR2E3 ag-2,NR2E3 ag conf,VP16 counter
CN1c2ccccc2C(O)=C(C(=S)Nc2ccc(F)c(Cl)c2)S1(=O)=O,49,-2,-1,-4,-1,-3,88*,59
Nc1ccc2c(c1)C(O)c1cccc(C(=O)O)c1-2 (centres undefined),-2,2,-4,5,-2,nt,nt,nt
CC(=O)N1c2ccc(S(=O)(=O)NCC3CCC(C(=O)Nc4cc(C)ccn4)CC3)cc2CC1C (centres undefined),48,9,-1,1,-1,1,52,40
O=C(c1cc(COc2cccc3cnccc23)on1)N1CCC(c2ccccc2Cl)C1 (centres undefined),95*,3,-1,8,-3,-1,78*,68
OCC1OC(n2cnc3c(NCc4ccccc4O)ncnc32)C(O)C1O (centres undefined),72*,4,-1,2,-2,nt,51,49
Cc1cccc(NS(=O)(=O)c2ccc(C(=O)NCCCN3CCOCC3)cc2)c1C,23,-2,-1,-5,-2,nt,nt,nt
CN(C)c1ccc(NC(=O)Cn2ncn3c(cc4ccccc43)c2=O)cc1,-11,5,-4,-13,0,1,nt,nt
COc1ccc(CSc2ccc(S(=O)(=O)N3CCCCC3)cn2)cc1F,-23,0,1,0,1,3,nt,nt
CN(C(=S)Nc1ccc(F)cc1)C1(c2ccccc2Cl)CCCCC1=O (centres undefined),14,5,-1,9,-1,-1,nt,nt
COc1cc(/C=N/Nc2ccc(C(F)(F)F)cn2)ccc1O,-51,4,-2,4,0,2,nt,nt
O=C(Nc1nccs1)c1ccc(S(=O)(=O)NCC2CCCCC2)cc1,58,-1,0,3,2,0,59,65
COc1c2occc2c(OC(C)=O)c2c(=O)cc(C)oc12,-41,0,-1,0,-1,5,nt,nt
